Experimental data published in ChEMBL document CHEMBL2311444, “Synthesis of derivatives of the keto-pyrrolyl-difluorophenol scaffold: some structural aspects for aldose reductase inhibitory activity and selectivity” (Bioorg Med Chem, 2013).

How the values were obtained:
[1] = molecular target: Aldo-keto reductase family 1 member A1 (Rattus norvegicus) (UniProt P51635); experiment: Inhibition of Fischer-344 rat kidney ALR1 using D-glycuronate as substrate at 10' -5 M by spectrophotometry
[2] = molecular target: Aldo-keto reductase family 1 member A1 (Rattus norvegicus, UniProt P51635); experiment: Inhibition of Fischer-344 rat kidney ALR1 using D-glycuronate as substrate by spectrophotometry
Rattus norvegicus = species: Rattus norvegicus; experiment: Selectivity index, ratio of IC50 for Fischer-344 rat kidney ALR1 to IC50 for Fischer-344 rat lens ALR2; assay type: tissue-based; settings: Lens of camera-type eye
Summary of the method: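 Selectivity index calculated from the IC50 values of two spectrophotometric NADPH-consumption assays (340 nm). Rat kidney ALR1 was measured at 37 °C and rat lens ALR2 at 30 °C. Each IC50 was derived by least-squares fitting of triplicate five-concentration log(dose)–response data.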

[3] = molecular target: Aldo-keto reductase family 1 member B1 (Rattus norvegicus, UniProt P07943); experiment: Inhibition of Fischer-344 rat lens ALR2 by spectrophotometry

Aldo-keto reductase family 1 member A1, sequence (P51635 whole entry, looked up): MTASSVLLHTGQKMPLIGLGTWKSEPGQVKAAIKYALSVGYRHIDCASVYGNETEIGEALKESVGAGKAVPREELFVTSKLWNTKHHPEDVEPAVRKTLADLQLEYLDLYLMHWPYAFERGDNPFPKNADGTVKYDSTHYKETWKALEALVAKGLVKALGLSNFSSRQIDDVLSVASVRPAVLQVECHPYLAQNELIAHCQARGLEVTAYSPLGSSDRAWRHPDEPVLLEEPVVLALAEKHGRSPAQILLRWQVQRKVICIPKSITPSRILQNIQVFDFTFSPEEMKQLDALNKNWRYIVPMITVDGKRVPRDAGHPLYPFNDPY
Aldo-keto reductase family 1 member A1 (Rattus norvegicus), sequence (P51635 whole entry, looked up): as above

SMILES	inhibition [1] [%]	IC50 [2] [nM]	IC50 [3] [nM]	Ratio IC50 (Rattus norvegicus)
O=C(c1ccc(Br)cc1F)c1cccn1-c1cc(F)c(O)c(F)c1	96.8	190	190	1
O=C(c1ccc(-c2ccccc2)cc1)c1ccn(-c2cc(F)c(O)c(F)c2)c1	72.8	5630	2300	1.87
O=C(c1ccc(-c2ccccc2)cc1)c1cccn1-c1cc(F)c(O)c(F)c1	5.85	121000	510	238

Further compounds by falling IC50 [2], results first:

inhibition [1] [%]	IC50 [2] [nM]	IC50 [3] [nM]	SMILES	Ratio IC50 (Rattus norvegicus)
26.5	18900	930	O=C(c1cccn1-c1cc(F)c(O)c(F)c1)C(F)(F)F	20.3
30.9	16200	520	O=C(c1ccc(OC(F)(F)F)cc1)c1cccn1-c1cc(F)c(O)c(F)c1	31.1
38	13100	750	O=C(c1ccc(OC(F)(F)F)cc1)c1ccn(-c2cc(F)c(O)c(F)c2)c1	17.5
–	4310	400	O=C(c1ccn(-c2cc(F)c(O)c(F)c2)c1)c1ccc(Br)cc1F	–
